Data: ChEMBL document CHEMBL3352499, “One pot three components microwave assisted and conventional synthesis of new 3-(4-chloro-2-hydroxyphenyl)-2-(substituted) thiazolidin-4-one as antimicrobial agents” (Bioorg Med Chem Lett, 2014)
Values after ≈ are worked out from the molar mass of the structure shown.

Key:
[1] = test system: Bacillus subtilis; test: Antimicrobial activity against Bacillus subtilis NCIM-2063 after 20 hrs by two fold serial macrodilution technique; format: functional; conditions: NCIM-2063, 20 h
Summary of the method: (§1)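 Serial macrodilution in 96-well microtiter plates. Compounds were dissolved in saline (0.8% NaCl) containing 5% DMSO, and strains were incubated with a range of concentrations for 20 h at 37 °C on a rotary shaker (160 rpm). MIC was the lowest concentration without growth. Runs were in triplicate, with the mean taken. The negative control was 5% DMSO.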

[2] = test system: Bacillus subtilis; test: Bactericidal activity against Bacillus subtilis NCIM-2063 after 72 hrs by two fold serial macrodilution technique; format: functional; conditions: NCIM-2063, 72 h
Summary of the method: (§2)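 Serial subcultivation followed 72 h of exposure to compounds dissolved in saline containing 5% DMSO. MBC/MFC was the lowest concentration with no visible growth, taken as 99.5% killing of the original inoculum. Runs were in triplicate, with the mean reading used.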

[3] = test system: Staphylococcus aureus; test: Antimicrobial activity against Staphylococcus aureus NCIM-2901 after 20 hrs by two fold serial macrodilution technique; format: functional; conditions: NCIM-2901, 20 h; summary of the method: as §1
[4] = test system: Staphylococcus aureus; test: Bactericidal activity against Staphylococcus aureus NCIM-2901 after 72 hrs by two fold serial macrodilution technique; format: functional; conditions: NCIM-2901, 72 h; summary of the method: as §2
[5] = test system: Escherichia coli; test: Antimicrobial activity against Escherichia coli NCIM-2256 after 20 hrs by two fold serial macrodilution technique; format: functional; conditions: NCIM-2256, 20 h; summary of the method: as §1
[6] = test system: Escherichia coli; test: Bactericidal activity against Escherichia coli NCIM-2256 after 72 hrs by two fold serial macrodilution technique; format: functional; conditions: NCIM-2256, 72 h; summary of the method: as §2
[7] = test system: Salmonella typhimurium; test: Antimicrobial activity against […] after 20 hrs by two fold serial macrodilution technique; format: functional, Salmonella enterica subsp. enterica serovar Typhimurium; conditions: Salmonella enterica; summary of the method: as §1
[8] = test system: Salmonella typhimurium; test: Bactericidal activity against […] after 72 hrs by two fold serial macrodilution technique; format: functional, Salmonella enterica subsp. enterica serovar Typhimurium; conditions: Salmonella enterica; summary of the method: as §2
[9] = test system: Candida albicans; test: Antimicrobial activity against Candida albicans NCIM-3471 after 20 hrs by two fold serial macrodilution technique; format: functional; conditions: NCIM-3471, 20 h
[10] = test system: Candida albicans; test: Fungicidal activity against Candida albicans NCIM-3471 after 48 to 72 hrs by two fold serial macrodilution technique; format: functional; summary of the method: as §2
[11] = test system: Aspergillus flavus; test: Antimicrobial activity against Aspergillus flavus NCIM-539 after 20 hrs by two fold serial macrodilution technique; format: functional; conditions: NCIM-539, 20 h
[12] = test system: Aspergillus flavus; test: Fungicidal activity against Aspergillus flavus NCIM-539 after 48 to 72 hrs by two fold serial macrodilution technique; format: functional; summary of the method: as §2
[13] = test system: Aspergillus niger; test: Antimicrobial activity against Aspergillus niger NCIM-1196 after 20 hrs by two fold serial macrodilution technique; format: functional; conditions: NCIM-1196, 20 h
[14] = test system: Aspergillus niger; test: Fungicidal activity against Aspergillus niger NCIM-1196 after 48 to 72 hrs by two fold serial macrodilution technique; format: functional; summary of the method: as §2
[15] = test system: Cryptococcus neoformans; test: Antimicrobial activity against Cryptococcus neoformans NCIM-3378 after 20 hrs by two fold serial macrodilution technique; format: functional; conditions: NCIM-3378, 20 h
[16] = test system: Cryptococcus neoformans; test: Fungicidal activity against Cryptococcus neoformans NCIM-3378 after 48 to 72 hrs by two fold serial macrodilution technique; format: functional; summary of the method: as §2
[17] = test system: HeLa; test: Cytotoxicity against human HeLa cells by SRB method; format: cell-based
Summary of the method: (§3)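 SRB colorimetric growth assay. IC50, in µM, was the concentration inhibiting cell growth by 50% relative to untreated control cells. Runs were in triplicate in three independent experiments, with means reported. The positive control was doxorubicin.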

[18] = test system: MCF7; test: Cytotoxicity against human MCF7 cells by SRB method; format: cell-based; summary of the method: as §3

SMILES	MIC [1] [µg/mL]	MBC [2] [µg/mL]	MIC [3] [µg/mL]	MBC [4] [µg/mL]	MIC [5] [µg/mL]	MBC [6] [µg/mL]	MIC [7] [µg/mL]	MBC [8] [µg/mL]	MIC [9] [µg/mL]	MFC [10] [µg/mL]	MIC [11] [µg/mL]	MFC [12] [µg/mL]	MIC [13] [µg/mL]	MFC [14] [µg/mL]	MIC [15] [µg/mL]	MFC [16] [µg/mL]	IC50 [17] [µM]	IC50 [18] [µM]
O=C1CSC(c2ccccc2Cl)N1c1ccc(Cl)cc1O (stereo not given)	20 (≈ 58.8 µM)	40 (≈ 118 µM)	35 (≈ 103 µM)	55 (≈ 162 µM)	80 (≈ 235 µM)	140 (≈ 411 µM)	65 (≈ 191 µM)	135 (≈ 397 µM)	55 (≈ 162 µM)	140 (≈ 411 µM)	35 (≈ 103 µM)	50 (≈ 147 µM)	100 (≈ 294 µM)	155 (≈ 456 µM)	90 (≈ 265 µM)	135 (≈ 397 µM)	62.8	56.2
COc1ccc(C2SCC(=O)N2c2ccc(Cl)cc2O)cc1 (stereo not given)	30 (≈ 89.3 µM)	40 (≈ 119 µM)	30 (≈ 89.3 µM)	40 (≈ 119 µM)	35 (≈ 104 µM)	45 (≈ 134 µM)	25 (≈ 74.4 µM)	110 (≈ 328 µM)	15 (≈ 44.7 µM)	20 (≈ 59.6 µM)	15 (≈ 44.7 µM)	20 (≈ 59.6 µM)	80 (≈ 238 µM)	150 (≈ 447 µM)	65 (≈ 194 µM)	155 (≈ 462 µM)	51.6	48.6
COc1ccc(C2SCC(=O)N2c2ccc(Cl)cc2O)c(OC)c1 (stereo not given)	30 (≈ 82 µM)	45 (≈ 123 µM)	15 (≈ 41 µM)	25 (≈ 68.3 µM)	30 (≈ 82 µM)	50 (≈ 137 µM)	35 (≈ 95.7 µM)	45 (≈ 123 µM)	3 (≈ 8.2 µM)	17.5 (≈ 47.8 µM)	10 (≈ 27.3 µM)	15 (≈ 41 µM)	65 (≈ 178 µM)	120 (≈ 328 µM)	70 (≈ 191 µM)	120 (≈ 328 µM)	68.2	68.5
O=C1CSC(c2ccc(F)cc2)N1c1ccc(Cl)cc1O (stereo not given)	55 (≈ 170 µM)	150 (≈ 463 µM)	25 (≈ 77.2 µM)	45 (≈ 139 µM)	70 (≈ 216 µM)	145 (≈ 448 µM)	60 (≈ 185 µM)	140 (≈ 432 µM)	65 (≈ 201 µM)	150 (≈ 463 µM)	90 (≈ 278 µM)	140 (≈ 432 µM)	50 (≈ 154 µM)	140 (≈ 432 µM)	90 (≈ 278 µM)	145 (≈ 448 µM)	72.4	68.7
O=C1CSC(c2cccc(F)c2)N1c1ccc(Cl)cc1O (stereo not given)	100 (≈ 309 µM)	155 (≈ 479 µM)	80 (≈ 247 µM)	160 (≈ 494 µM)	70 (≈ 216 µM)	145 (≈ 448 µM)	90 (≈ 278 µM)	155 (≈ 479 µM)	95 (≈ 293 µM)	165 (≈ 510 µM)	90 (≈ 278 µM)	140 (≈ 432 µM)	100 (≈ 309 µM)	165 (≈ 510 µM)	85 (≈ 263 µM)	140 (≈ 432 µM)	67.3	65.8
